Assay results from different studies.
Compare with care: the assays were run in different laboratories.
Target: Activated CDC42 kinase 1 (TNK2, Homo sapiens, UniProt Q07912)

CC/C(=N\NC(=O)NCc1cccc(O)c1)c1ccc(O)c(C)c1O — inhibition (enzyme activity; inhibitor; 0.1 µM): -0.3%
O=S1(=O)N=C(NCc2ccc(OC(F)(F)F)cc2)Nc2cc(Cl)ccc21 — inhibition (binding; competition with immobilised ligand; 10 µM): > 90%
Cc1ccc(NC(=O)c2ccc(C)c(C(F)(F)F)c2)cc1C#Cc1nn(C2CCC(O)CC2)c2ncnc(N)c12 (centres unmarked) — remaining signal (cell-free assay; 10 µM): 4%
N#CCCc1ccc2c(c1)-c1[nH]c3ccc([N+](=O)[O-])cc3c1CC(=O)N2 — remaining signal (cell-free assay; 0.5 µM): 75.4%
O=C(N1CCS(=O)(=O)CC1)N1C[C@H](c2ccc(OC(F)(F)F)cc2)C[C@H](c2nc(C3CC3)no2)C1 — remaining binding (cell-free assay; competition with immobilised ligand; 1 µM): 97%
Cc1ccc(C(=O)Nc2ccc(CN3CCN(C)CC3)c(C(F)(F)F)c2)cc1C#Cc1cnc2cccnn12 — remaining activity (enzyme activity; inhibitor; 23.5 nM): 100%
Nc1ncnc2occ(-c3ccc(NC(=O)Nc4cc(C(F)(F)F)ccc4F)cc3)c12 — remaining signal (cell-free assay; inhibitor; 20 µM): 13%
CNC(=O)c1ccccc1Nc1cc(Nc2ccc(N3CCOCC3)cc2OC)ncc1C(F)(F)F — inhibition (enzyme activity; inhibitor; 1 µM): > 50%
Cc1sc(C(=O)NC2COC2)cc1-n1cc(NC(=O)Nc2c(F)cccc2Cl)cn1 — remaining activity (enzyme activity; inhibitor; 10 µM): 106%
CO[C@@H](C)c1c(Nc2ccc([C@H](N(C)C(=O)C3CCS(=O)(=O)CC3)C(F)(F)F)cc2)cnc2cc(Cl)nn12 — remaining binding (cell-free assay; competition with immobilised ligand; 1 µM): 100%
O=C1NC(=O)c2cc(Nc3ccc(F)cc3)c(Nc3ccc(F)cc3)cc21 — remaining signal (cell-free assay; 0.5 µM): 93.2%
CNC(=O)c1ccc(Nc2ncc(C(F)(F)F)c(NCc3nccnc3N(C)S(C)(=O)=O)n2)cc1 — remaining binding (cell-free assay; competition with immobilised ligand; 0.1 µM): 100%
Cc1cnc(NC2CCOCC2)nc1-n1cnc(C(=O)NC(CN)c2cc(F)cc(Cl)c2)c1 (centres unmarked) — remaining activity (enzyme activity; inhibitor; radiometric; 1 µM): 110%
COc1ccc2cc(OCC3(C(=O)O)CN(C(=O)c4ccc(F)cc4)C3)ccc2c1 — remaining binding (cell-free assay; competition with immobilised ligand; 1 µM): 100%
CC(C)(C)c1nc2c(s1)c1nc(N)ncc1c1ccc(NS(=O)(=O)c3c(F)cccc3F)c(F)c12 — remaining activity (enzyme activity; inhibitor; radiometric; 1 µM): 75%
CN(C)CC#Cc1ccc(OCCCc2sc(N3CCc4cccc(C(=O)Nc5nc6ccccc6s5)c4C3)nc2C(=O)O)c(F)c1 — remaining binding (cell-free assay; competition with immobilised ligand; 1 µM): 100%
CCCCNc1ncc2c(-c3ccc(F)cc3)nn(C[C@H]3CC[C@H](N)CC3)c2n1 — inhibition (target engagement in cells; inhibitor; chemoproteomics; 20 mM): 71.4%
